Measured values from ChEMBL document CHEMBL4673224, “Synthesis of 7-benzylguanosine cap-analogue conjugates for eIF4E targeted degradation” (Eur J Med Chem, 2019).
Active and inactive are the calls of the source. The calls are words filed in the database; no cut-off is given here.

Legend:
[1] = molecular target: Eukaryotic translation initiation factor 4E (Homo sapiens) (UniProt P06730); experiment: Inhibition of eIF4E binding to m7GMP in immobilized resin with HEK293 lysate at 500 uM by western blot analysis based competitive binding assay; type: subcellular
Procedure, shortened: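 Cap pull-down is carried out on m7GMP agarose. HEK293 lysate is freeze-thawed thrice and cleared at 20,000 × g, and 350 μg protein is loaded for 2 h at 4 °C. After washes, the resin is incubated overnight with 500 μM compound in Buffer A (50 mM HEPES-KOH pH 7.5, 150 mM KCl). eIF4E remaining on the resin is read by anti-eIF4E western blot. m7GMP is the positive control and DMSO the negative control.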

[2] = molecular target: Eukaryotic translation initiation factor 4E (Homo sapiens) (UniProt P06730); experiment: Inhibition of eIF4E binding to m7GDP in immobilized resin with HEK293 lysate at 500 uM by western blot analysis based competitive binding assay; type: subcellular; conditions: time 12.0 hrs
Procedure, shortened: (§1)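 350 μg protein bound to m7GDP agarose for 2 h at 4 °C, washed, then exposed to compound in Buffer A overnight. Bound protein eluted in LDS buffer and probed with anti-eIF4E antibody. m7GDP is the positive control and DMSO the negative control.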

[3] = molecular target: T1, Protein cereblon/Eukaryotic translation initiation factor 4E (Homo sapiens) (UniProt P06730+Q96SW2); experiment: Protac activity at E3-liagse/eIF4E in human MDA-MB-231 cells assessed as reduction in eIF4E protein level at 25 to 200 uM after 24 to 72 hrs; type: cell-based; conditions: dose 25-200 µM, time 24-72 hrs
Procedure, shortened: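 MDA-MB-231 cells are grown in RPMI-1640 with 10% FBS and 1 mM glutamine at 37 °C under 5% CO2. Cells are exposed to compound at 25–200 μM for 24–72 h, and eIF4E protein level is then assessed.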

[4] = molecular target: T1, Protein cereblon/Eukaryotic translation initiation factor 4E (Homo sapiens); experiment: Protac activity at E3-ligase/eIF4E in human K562 cells assessed as intracellular eIF4E degradation by Western blot analysis; type: cell-based
[5] = molecular target: Eukaryotic translation initiation factor 4E (Homo sapiens) (UniProt P06730); experiment: Inhibition of eIF4E binding to m7GDP in immobilized resin with HEK293 lysate by western blot analysis based competitive binding assay; type: subcellular; conditions: dose 50-500 µM; procedure, shortened: as §1

T1 sequence (P06730 whole entry, looked up): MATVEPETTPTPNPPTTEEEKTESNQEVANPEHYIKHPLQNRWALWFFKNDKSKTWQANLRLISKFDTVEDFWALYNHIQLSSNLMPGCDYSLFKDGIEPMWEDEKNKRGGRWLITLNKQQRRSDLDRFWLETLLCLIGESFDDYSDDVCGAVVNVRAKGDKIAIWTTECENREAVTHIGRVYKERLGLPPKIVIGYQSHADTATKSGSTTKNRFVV
T1 sequence (Q96SW2 whole entry, looked up): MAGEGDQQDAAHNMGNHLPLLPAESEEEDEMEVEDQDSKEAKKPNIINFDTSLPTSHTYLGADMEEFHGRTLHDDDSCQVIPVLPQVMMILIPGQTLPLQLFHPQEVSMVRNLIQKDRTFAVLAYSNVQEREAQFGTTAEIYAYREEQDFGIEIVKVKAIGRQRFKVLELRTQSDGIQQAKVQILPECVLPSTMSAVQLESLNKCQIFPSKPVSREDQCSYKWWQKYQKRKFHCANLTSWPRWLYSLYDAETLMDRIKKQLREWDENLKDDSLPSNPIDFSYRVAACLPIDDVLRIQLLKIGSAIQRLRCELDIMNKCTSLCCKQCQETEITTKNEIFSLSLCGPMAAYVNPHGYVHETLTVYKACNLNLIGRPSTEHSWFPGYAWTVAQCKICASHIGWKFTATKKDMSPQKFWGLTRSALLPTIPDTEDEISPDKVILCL
Chain of Eukaryotic translation initiation factor 4E (Homo sapiens) (P06730 whole entry): as the sequence (P06730 whole entry, looked up) above

| SMILES | inhibition [1] | inhibition [2] | Activity [3] | Activity [4] | inhibition [5] |
| --- | --- | --- | --- | --- | --- |
| Nc1nc2c(c(=O)[nH]1)[n+](Cc1ccccc1)cn2[C@@H]1O[C@H](COP(=O)(O)OP(=O)(O)NCCOCCOCCOCCOCCOCCOCCOCCC(=O)Nc2cccc3c2CN(C2CCC(=O)NC2=O)C3=O)[C@@H](O)[C@H]1O (stereo partly drawn) | – | Active | inactive | – | – |
| Cc1ncsc1-c1ccc(CNC(=O)C2C[C@H](O)CN2C(=O)[C@@H](NC(=O)CCCCCNP(=O)(O)OP(=O)(O)OC[C@H]2O[C@@H](n3c[n+](Cc4ccccc4)c4c(=O)[nH]c(N)nc43)[C@H](O)[C@@H]2O)C(C)(C)C)cc1 (stereo partly drawn) | – | Active | inactive | inactive | – |
| Nc1nc2c(c(=O)[nH]1)[n+](Cc1ccc(F)cc1)cn2[C@@H]1O[C@H](COP(=O)(O)OP(=O)(O)NCCOCCOCCOCCC(=O)Nc2cccc3c2CN(C2CCC(=O)NC2=O)C3=O)[C@@H](O)[C@H]1O (stereo partly drawn) | – | Active | inactive | inactive | – |
| Nc1nc2c(c(=O)[nH]1)[n+](Cc1ccc(F)cc1)cn2[C@@H]1O[C@H](COP(=O)(O)OP(=O)(O)NCCOCCOCCOCCOCCOCCOCCOCCC(=O)Nc2cccc3c2CN(C2CCC(=O)NC2=O)C3=O)[C@@H](O)[C@H]1O (stereo partly drawn) | – | Active | inactive | – | – |
| Cc1ncsc1-c1ccc(CNC(=O)C2C[C@H](O)CN2C(=O)[C@@H](NC(=O)CCCCCNP(=O)(O)OP(=O)(O)OC[C@H]2O[C@@H](n3cnc4c(=O)[nH]c(N)nc43)[C@H](O)[C@@H]2O)C(C)(C)C)cc1 (stereo partly drawn) | – | inactive | – | inactive | – |
| Nc1nc2c(c(=O)[nH]1)[n+](Cc1ccccc1)cn2[C@@H]1O[C@H](COP(=O)(O)OP(=O)(O)NCCOCCOCCOCCC(=O)Nc2cccc3c2CN(C2CCC(=O)NC2=O)C3=O)[C@@H](O)[C@H]1O (stereo partly drawn) | – | Active | inactive | inactive | – |
| Cc1ncsc1-c1ccc(CNC(=O)C2C[C@H](O)CN2C(=O)[C@@H](NC(=O)CCCCCNP(=O)(O)OP(=O)(O)OC[C@H]2O[C@@H](n3c[n+](Cc4ccc(F)cc4)c4c(=O)[nH]c(N)nc43)[C@H](O)[C@@H]2O)C(C)(C)C)cc1 (stereo partly drawn) | – | Active | inactive | inactive | – |

Other lines, results leading:

| inhibition [1] | inhibition [2] | Activity [3] | Activity [4] | inhibition [5] | SMILES |
| --- | --- | --- | --- | --- | --- |
| inactive | – | – | – | – | Nc1nc2c(ncn2[C@@H]2O[C@H](COS(=O)(=O)NC(=O)CCC(=O)NCCCCCC(=O)Nc3cccc4c3CN(C3CCC(=O)NC3=O)C4=O)[C@@H](O)[C@H]2O)c(=O)[nH]1 (stereo partly drawn) |
| inactive | – | – | – | – | Nc1nc2c(ncn2[C@@H]2O[C@H](COP(=O)(O)NCCCCCC(=O)Nc3cccc4c3CN(C3CCC(=O)NC3=O)C4=O)[C@@H](O)[C@H]2O)c(=O)[nH]1 (stereo partly drawn) |
| – | inactive | – | – | – | Nc1nc2c(ncn2[C@@H]2O[C@H](COP(=O)(O)OP(=O)(O)NCCOCCOCCOCCOCCOCCOCCOCCC(=O)Nc3cccc4c3CN(C3CCC(=O)NC3=O)C4=O)[C@@H](O)[C@H]2O)c(=O)[nH]1 (stereo partly drawn) |
| – | Active | inactive | – | – | Nc1nc2c(c(=O)[nH]1)[n+](Cc1ccc(F)cc1)cn2[C@@H]1O[C@H](COP(=O)(O)OP(=O)(O)NCCCCCC(=O)Nc2cccc3c2CN(C2CCC(=O)NC2=O)C3=O)[C@@H](O)[C@H]1O (stereo partly drawn) |
| inactive | – | – | – | – | Nc1nc2c(c(=O)[nH]1)[n+](Cc1ccc(F)cc1)cn2[C@@H]1O[C@H](COS(=O)(=O)NC(=O)CCC(=O)NCCCCCC(=O)Nc2cccc3c2CN(C2CCC(=O)NC2=O)C3=O)[C@@H](O)[C@H]1O (stereo partly drawn) |
| – | Active | inactive | – | Dose-dependent effect | Nc1nc2c(c(=O)[nH]1)[n+](Cc1ccccc1)cn2[C@@H]1O[C@H](COP(=O)(O)OP(=O)(O)NCCCCCC(=O)Nc2cccc3c2CN(C2CCC(=O)NC2=O)C3=O)[C@@H](O)[C@H]1O (stereo partly drawn) |
| inactive | – | – | – | – | Nc1nc2c(c(=O)[nH]1)[n+](Cc1ccc(F)cc1)cn2[C@@H]1O[C@H](COP(=O)(O)NCCCCCC(=O)Nc2cccc3c2CN(C2CCC(=O)NC2=O)C3=O)[C@@H](O)[C@H]1O (stereo partly drawn) |
| inactive | – | – | – | – | Nc1nc2c(c(=O)[nH]1)[n+](Cc1ccccc1)cn2[C@@H]1O[C@H](COS(=O)(=O)NC(=O)CCC(=O)NCCCCCC(=O)Nc2cccc3c2CN(C2CCC(=O)NC2=O)C3=O)[C@@H](O)[C@H]1O (stereo partly drawn) |
| – | inactive | – | – | – | Nc1nc2c(ncn2[C@@H]2O[C@H](COP(=O)(O)OP(=O)(O)NCCCCCC(=O)Nc3cccc4c3CN(C3CCC(=O)NC3=O)C4=O)[C@@H](O)[C@H]2O)c(=O)[nH]1 (stereo partly drawn) |
| inactive | – | – | – | – | Nc1nc2c(c(=O)[nH]1)[n+](Cc1ccccc1)cn2[C@@H]1O[C@H](COP(=O)(O)NCCCCCC(=O)Nc2cccc3c2CN(C2CCC(=O)NC2=O)C3=O)[C@@H](O)[C@H]1O (stereo partly drawn) |
| – | inactive | – | inactive | – | Nc1nc2c(ncn2[C@@H]2O[C@H](COP(=O)(O)OP(=O)(O)NCCOCCOCCOCCC(=O)Nc3cccc4c3CN(C3CCC(=O)NC3=O)C4=O)[C@@H](O)[C@H]2O)c(=O)[nH]1 (stereo partly drawn) |
